For data set [1], the target named is Histone deacetylase 1 (Homo sapiens, UniProt Q13547). Description: Inhibition of HDAC1 purified from HEK293 cells by Western blot. The format is cell-free. On the technique in general: Immunoblotting shows a protein as a band on a membrane.
Data set [2] addresses Histone deacetylase 3 (Homo sapiens, UniProt O15379). Put plainly: Inhibition of HDAC3 purified from HEK293 cells by Western blot. It counts as cell-free.
The nature of data set [3]: Inhibition of histidine-tagged HDAC4 wild type catalytic domain purified from Escherichia coli after 10 mins. The method in brief: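 His-tagged HDAC4 catalytic domain (653-1084) expressed in E. coli. Trifluoroacetamide substrate then added for 1 h at 37 °C. Stopped with developer/TSA; fluorescence read at ex 360/em 460. IC50 values are means of >2 experiments.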
The target of data set [4] is T1, Protein deacetylase HDAC6 (Homo sapiens, UniProt Q9UBN7).
T1 sequence (Q9UBN7 whole entry): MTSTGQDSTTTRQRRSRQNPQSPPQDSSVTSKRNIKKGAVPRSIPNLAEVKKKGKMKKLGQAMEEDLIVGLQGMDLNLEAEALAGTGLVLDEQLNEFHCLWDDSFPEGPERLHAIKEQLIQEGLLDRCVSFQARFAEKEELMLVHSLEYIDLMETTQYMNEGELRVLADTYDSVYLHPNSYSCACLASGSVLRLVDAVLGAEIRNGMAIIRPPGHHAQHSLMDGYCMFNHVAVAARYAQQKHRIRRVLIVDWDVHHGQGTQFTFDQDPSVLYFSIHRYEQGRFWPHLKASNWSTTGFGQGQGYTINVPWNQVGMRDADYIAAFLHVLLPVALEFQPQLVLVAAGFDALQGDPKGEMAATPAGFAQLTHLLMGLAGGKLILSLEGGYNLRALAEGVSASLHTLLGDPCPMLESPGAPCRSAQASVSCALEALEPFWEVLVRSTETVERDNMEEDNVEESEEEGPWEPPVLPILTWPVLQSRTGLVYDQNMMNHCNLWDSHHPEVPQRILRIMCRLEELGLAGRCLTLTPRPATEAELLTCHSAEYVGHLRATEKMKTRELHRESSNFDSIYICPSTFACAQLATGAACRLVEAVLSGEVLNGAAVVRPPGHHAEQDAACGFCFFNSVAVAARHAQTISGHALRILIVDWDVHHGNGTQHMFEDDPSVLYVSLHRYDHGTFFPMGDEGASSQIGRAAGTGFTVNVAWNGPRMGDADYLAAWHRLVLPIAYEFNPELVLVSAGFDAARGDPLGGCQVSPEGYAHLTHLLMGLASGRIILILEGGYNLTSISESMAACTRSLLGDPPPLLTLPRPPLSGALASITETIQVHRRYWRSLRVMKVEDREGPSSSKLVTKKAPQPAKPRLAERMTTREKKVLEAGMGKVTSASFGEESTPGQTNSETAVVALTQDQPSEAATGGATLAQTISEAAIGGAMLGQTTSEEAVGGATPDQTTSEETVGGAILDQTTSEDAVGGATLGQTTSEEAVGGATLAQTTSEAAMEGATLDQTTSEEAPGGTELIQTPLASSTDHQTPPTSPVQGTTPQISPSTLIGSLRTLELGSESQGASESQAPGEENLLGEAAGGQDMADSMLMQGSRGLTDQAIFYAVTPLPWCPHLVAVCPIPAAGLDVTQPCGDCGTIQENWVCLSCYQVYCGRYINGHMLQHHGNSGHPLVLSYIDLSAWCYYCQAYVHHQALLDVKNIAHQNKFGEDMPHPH
Description: Inhibition of HDAC6 purified from HEK293 cells by Western blot. The format is cell-free.

Data set [5] concerns the target T2, Cytochrome P450 2C9 (Homo sapiens, UniProt P11712). Description: Inhibition of CYP2C9 in human liver microsomes. It counts as ADME, Microsome. The method in brief: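 Human liver microsomes. Read-out is tritium released as tritiated water on CYP2C9-mediated 4'-hydroxylation of diclofenac tritiated at the 4' position. IC50 values are means of >2 experiments.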
For orientation: Microsomes from liver hold many membrane-bound enzymes, among them those of drug oxidation.

For data set [6], the target named is T2, Cytochrome P450 2C9. Put plainly: Inhibition of CYP2C9 in human hepatocytes. It counts as ADME, cell-based, Hepatocyte. The method in brief:
(§1)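 Human hepatocytes. Read-out is CYP2C9-mediated 4'-hydroxylation of 4'-tritiated diclofenac, measured as tritiated water. Run without serum and with 10% FBS added. IC50 values are means of >2 experiments.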

The target in data set [7] is T2, Cytochrome P450 2C9. Put plainly: Inhibition of CYP2C9 in human hepatocytes in presence of 10% fetal bovine serum. It counts as ADME, cell-based, Hepatocyte. The method in brief: as §1
Data set [8] concerns Hepatocyte. Put plainly: Toxicity in human hepatocytes by MTS assay. The format is cell-based.
Data set [9] can be described thus: Stability in human HCT116 cells by LCMS/MS in presence of 10% fetal bovine serum. The format is ADME, cell-based, HCT-116. A digest of the protocol: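 Compounds at 1 and 5 µM incubated with HCT116 cells in medium with 10% FBS for up to 24 h. Aliquots taken over time and analysed by LCMS/MS. A cell-free medium control was run. Half-life was derived.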
A short description of data set [10]: Stability in human HCT116 cells S9 fraction by LCMS/MS in presence of NADPH. It counts as ADME, subcellular. The method in brief:
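S9 at 1 mg/ml with 1 mM NADPH plus a regenerating system, 37 °C with low shaking. Stopped with 1N HCl, centrifuged, supernatant diluted with acetonitrile containing internal standard, analysed by LCMS/MS.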

Data set [11] deals with T3, Histone deacetylase (Homo sapiens) (UniProt Q13547+O15379+Q9UBN7+Q92769+Q9UQL6+Q8WUI4+Q9BY41+Q96DB2+P56524+Q9UKV0+Q969S8). The conditions noted are these: HCT-116, 25 uM.
Data set [12] has as its target Histone deacetylase. Description: Inhibition of HDAC in human HCT116 cells assessed as alpha-tubulin deacetylation. The settings on record: hct-116. The format is cell-based. The method in brief:
(§2)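 HCT116 cells treated 24 h. Alpha-tubulin acetylation measured, with the signal from 10 µM SAHA taken as 100% activation. Values are means of >2 experiments.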

Data set [13] has as its target T3, Histone deacetylase (Homo sapiens). The conditions noted are these: HCT-116, 50 uM.
For data set [14] the target is unchanged. Put plainly: Inhibition of HDAC in human HCT116 cells assessed as alpha-tubulin deacetylation up to 10 uM after 24 hrs. The format is cell-based. The settings on record: HCT-116. The method in brief: as §2
Data set [15] has the same target. Description: Inhibition of HDAC in human HCT116 cells assessed as histone H3 deacetylation up to 10 uM. The format is cell-based. The settings on record: HCT-116.
Data set [16] can be described thus: Toxicity in human […] by MTS assay.
Data set [17] concerns the target T3, Histone deacetylase (Homo sapiens). Description: Inhibition of HDAC in human HCT116 cells assessed as alpha-tubulin deacetylation at 50 uM after 24 hrs relative to 10 uM SAHA. The format is cell-based. The settings on record: HCT-116. The method in brief: as §2
Data set [18] concerns the target Histone deacetylase. Put plainly: Inhibition of HDAC in human HCT116 cells assessed as histone H3 deacetylation. The format is cell-based. The conditions noted are these: hct-116.

What is called IC50 is the midpoint of a concentration-inhibition curve. A word on the half-life: it is how long it takes for the measured level to halve. Broadly, the inhibition is the percentage by which the read-out fell short of the control. Broadly, the EC50 is the midpoint of the concentration-response curve.

Active and inactive are the calls of the source. The calls are words filed in the database; no cut-off is given here.

Chain of Histone deacetylase 3 (O15379 whole entry, the tested form may be a part): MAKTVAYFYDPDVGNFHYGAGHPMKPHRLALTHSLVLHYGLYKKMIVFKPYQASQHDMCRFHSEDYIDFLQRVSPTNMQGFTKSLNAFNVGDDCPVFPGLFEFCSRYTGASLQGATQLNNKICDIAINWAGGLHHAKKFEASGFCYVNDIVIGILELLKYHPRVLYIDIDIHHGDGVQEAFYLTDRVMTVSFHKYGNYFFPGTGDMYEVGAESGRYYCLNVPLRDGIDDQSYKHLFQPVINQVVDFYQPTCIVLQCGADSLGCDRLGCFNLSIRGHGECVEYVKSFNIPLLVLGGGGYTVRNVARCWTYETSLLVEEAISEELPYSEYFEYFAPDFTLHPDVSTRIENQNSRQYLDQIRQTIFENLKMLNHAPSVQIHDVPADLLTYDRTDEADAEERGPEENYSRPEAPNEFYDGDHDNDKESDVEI
T2 sequence (P11712 whole entry): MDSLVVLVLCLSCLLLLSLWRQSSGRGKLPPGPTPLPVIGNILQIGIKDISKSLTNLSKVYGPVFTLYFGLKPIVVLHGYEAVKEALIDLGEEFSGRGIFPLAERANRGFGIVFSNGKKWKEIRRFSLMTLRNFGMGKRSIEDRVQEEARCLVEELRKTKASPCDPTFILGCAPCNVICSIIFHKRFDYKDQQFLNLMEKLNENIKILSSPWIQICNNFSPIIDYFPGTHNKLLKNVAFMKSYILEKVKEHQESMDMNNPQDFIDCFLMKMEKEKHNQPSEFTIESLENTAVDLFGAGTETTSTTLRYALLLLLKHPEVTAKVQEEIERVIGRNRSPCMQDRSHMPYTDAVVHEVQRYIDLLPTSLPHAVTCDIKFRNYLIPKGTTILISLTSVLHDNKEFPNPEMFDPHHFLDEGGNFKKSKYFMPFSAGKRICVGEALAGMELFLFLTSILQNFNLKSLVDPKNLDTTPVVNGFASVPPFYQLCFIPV
Chain of Histone deacetylase 1 (Q13547 whole entry): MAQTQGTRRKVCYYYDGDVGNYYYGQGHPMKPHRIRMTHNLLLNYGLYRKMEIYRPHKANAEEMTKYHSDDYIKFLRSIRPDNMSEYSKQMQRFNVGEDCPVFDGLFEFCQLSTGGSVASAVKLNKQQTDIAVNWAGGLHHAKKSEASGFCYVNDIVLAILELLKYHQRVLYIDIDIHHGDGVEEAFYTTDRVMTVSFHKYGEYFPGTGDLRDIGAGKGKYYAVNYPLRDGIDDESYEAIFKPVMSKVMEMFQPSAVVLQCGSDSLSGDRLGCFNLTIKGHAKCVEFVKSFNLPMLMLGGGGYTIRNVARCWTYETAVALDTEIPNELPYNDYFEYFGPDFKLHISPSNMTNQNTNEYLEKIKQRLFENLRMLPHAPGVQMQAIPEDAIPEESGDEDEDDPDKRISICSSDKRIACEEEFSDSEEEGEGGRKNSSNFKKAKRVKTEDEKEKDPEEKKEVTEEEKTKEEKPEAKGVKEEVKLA

Turning to `O=C(c1ccc(C(=O)C(F)(F)F)s1)N1CCC(c2nnc(-c3ccccc3)o2)CC1`, the IC50 in data set [1] worked out at 1300 nM; in data set [2] it was 2800 nM; in data set [3], 70 nM; in [4], 160 nM; in [5], 8000 nM; in data set [6], 8000 nM. Also, in [7], the IC50 is 5000 nM. Further, the Activity entry in data set [8] is “Non-toxic”. The half-life in [9] is 2 h.

In data set [4], `O=C(NCC1CCCCC1)c1ccc(C(=O)C(F)(F)F)cn1` registered an IC50 of 3320 nM. Further, the half-life in [10] is over 2 h.

Regarding `C[C@H](NC(=O)c1ccc(C(=O)C(F)(F)F)s1)c1ccccc1`, the results for the IC50 in data set [1], in [3] and in data set [4] were 5000 nM, 170 nM and 150 nM, respectively.

In the case of `CC(NC(=O)c1ccc(C(=O)C(F)(F)F)s1)c1cccc2ccccc12` (stereo not drawn), the IC50 worked out at 830 nM in data set [1]; 840 nM in data set [2]; 170 nM in data set [3]; 360 nM in [4]; 1400 nM in [5]; 11000 nM in [6]. In addition, the IC50 in data set [7] was found to be 17000 nM. Besides, the Activity result in data set [8] is recorded as “Non-toxic”. The half-life in data set [9] is 3 h. In [11], this compound gave an inhibition of 50%.

In data set [3], `CN(Cc1ccc2nccnc2c1)C(=O)c1ccc(C(=O)C(F)(F)F)s1` gave an IC50 of 100 nM. Moreover, the EC50 in data set [12] is 12000 nM. For the same compound, the half-life in data set [9] is 3.5 h; in data set [10] it was 0.333 h. The compound further displayed an inhibition in data set [13] of 40%.

Consider `O=C(c1ncc(C(=O)C(F)(F)F)s1)N1CCc2ccccc21`, for which the IC50 in [1] came out at 1600 nM; in data set [3] it was 13 nM; in data set [4], 410 nM. Further, the result in data set [14] was inactive. For the same compound, in data set [10], the half-life is 0.333 h.

For the compound `COc1ccc(Cl)cc1N1CCN(C(=O)c2ccc(C(=O)C(F)(F)F)s2)CC1`, the IC50 is 4400 nM in data set [1]; over 10000 nM in data set [2]; 530 nM in [3]; 175 nM in data set [4]; 1800 nM in data set [5]; 1800 nM in data set [6]. Also, the result in data set [14] and in data set [15] was inactive. The Activity entry in data set [8] and in data set [16] was “Non-toxic” each time. Besides, the half-life in data set [9] is 2 h.

Turning to `COc1cccc(N2CCN(C(=O)c3ccc(C(=O)C(F)(F)F)s3)CC2)c1`, the 50% inhibitory concentration (IC50) in [3] was found to be 480 nM; in data set [4] it was 170 nM; in data set [5], 5000 nM; in data set [6], 8000 nM; in data set [7], 8000 nM. Also, in data set [17], the inhibition was found to be 50%. The Activity entry in data set [8] was “Non-toxic”.

`O=C(c1ccc(C(=O)C(F)(F)F)[nH]1)N1CCc2ccccc21` came in with an IC50 in data set [4] of 580 nM. For the same compound, the half-life in data set [10] was determined as 0.25 h.

As for `CC(NC(=O)c1ccc(C(=O)C(F)(F)F)s1)c1ccncc1` (stereo not drawn), the IC50 in data set [1] was determined as 1600 nM; in data set [2], 1500 nM; in data set [3] it was 90 nM; in data set [4] it was 260 nM; in [5], 13000 nM; in [6] it was 10000 nM. The IC50 in data set [7] stood at 3000 nM. Besides, the EC50 is 10000 nM in data set [12] and over 35000 nM in data set [18]. In data set [8], the Activity entry was “Non-toxic”. In addition, the half-life in [9] is 5 h.

As to `CN(Cc1ccccc1)C(=O)c1ccc(C(=O)C(F)(F)F)s1`, the IC50 was 890 nM in data set [1], 560 nM in data set [2] and 510 nM in data set [3].

On to `O=C(NCc1ccccc1Cl)c1ccc(C(=O)C(F)(F)F)s1`, for which the IC50 in data set [1] was 550 nM; in [3] it was 100 nM; in [4], 190 nM. Besides, in [14], the outcome was inactive. Also, the half-life in [10] came out at 0.25 h.

In [3], `Cc1noc(-c2ccc(C(=O)C(F)(F)F)s2)n1` came in with an IC50 of 75 nM. The EC50 in data set [12] worked out at 6500 nM. Further, the half-life in data set [10] is over 2 h.

As to `O=C(c1ccc(C(=O)C(F)(F)F)s1)N1CCc2ccccc21`, the IC50 in [1] turned out to be 1300 nM; in data set [2] it was 1400 nM; in [3] it was 150 nM; in [4] it was 130 nM.

With `O=C(c1ccc(C(=O)C(F)(F)F)s1)N1CCn2c(-c3ccccc3)cnc2C1`, the IC50 in [1] was 4700 nM; in data set [2], over 5000 nM; in [3], 300 nM.
